Test results published in ChEMBL document CHEMBL1136978, “Aryl urea derivatives of spiropiperidines as NPY Y5 receptor antagonists” (Bioorg Med Chem Lett, 2009).

How the values were obtained:
Format in all cases: ADME, organism-based
[1] = Plasma concentration in rat at 10 mg/kg, po after 2 hrs; parameters: dose 10 mg/kg, route oral
How it was run: (§1)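 Single oral dose of 10 mg/kg to rats (n = 3). Plasma (µM), brain (nmol/g tissue) and CSF (µM) levels taken at 2 h post-dose.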

[2] = test system: Brain; assay: Drug level in rat brain at 10 mg/kg, po after 2 hrs measured per gram of tissue; parameters: dose 10 mg/kg, route oral; conditions: in vivo; how it was run: as §1
[3] = Oral bioavailability in rat at 3 mg/kg, iv and 10 mg/kg, po; conditions: in vivo
[4] = Drug level in rat cerebrospinal fluid at 10 mg/kg, po after 2 hrs; parameters: dose 10 mg/kg, route oral; conditions: read-out: Drug uptake; how it was run: as §1

| concentration at 2 h [1] | Drug uptake [2] | bioavailability [3] | concentration at 2 h [4] | SMILES |
| --- | --- | --- | --- | --- |
| 360 nM | 0.029 nmol/g | 8% | – | O=C1NC2(CCN(C(=O)Nc3cnc(-c4ccccc4)cn3)CC2)c2ccccc21 |
| 1420 nM | 1.09 nmol/g | – | < 10 nM | O=C1OC2(CCN(C(=O)Nc3cc(-c4ccc(Cl)cc4)no3)CC2)c2ccccc21 |
| 3860 nM | 0.26 nmol/g | – | 130 nM | O=C1OC2(CCN(C(=O)Nc3ncc(-c4ccccc4)cn3)CC2)c2ccccc21 |
| 2980 nM | 2.92 nmol/g | 49% | 100 nM | O=C1OC2(CCN(C(=O)Nc3cnc(-c4ccccc4)cn3)CC2)c2ccccc21 |
| – | – | 3% | – | O=C1Cc2ccccc2C2(CCN(C(=O)Nc3cnc(-c4ccccc4)cn3)CC2)N1 |
